Here are results for twelve compounds from ChEMBL document CHEMBL5244228, “Novel linked butanolide dimer compounds increase adiponectin production during adipogenesis in human mesenchymal stem cells through peroxisome proliferator-activated receptor γ modulation” (Eur J Med Chem, 2020).

In test [1] the target is T1, Peroxisome proliferator-activated receptor gamma (Homo sapiens, UniProt P37231).
T1 sequence (P37231 whole entry): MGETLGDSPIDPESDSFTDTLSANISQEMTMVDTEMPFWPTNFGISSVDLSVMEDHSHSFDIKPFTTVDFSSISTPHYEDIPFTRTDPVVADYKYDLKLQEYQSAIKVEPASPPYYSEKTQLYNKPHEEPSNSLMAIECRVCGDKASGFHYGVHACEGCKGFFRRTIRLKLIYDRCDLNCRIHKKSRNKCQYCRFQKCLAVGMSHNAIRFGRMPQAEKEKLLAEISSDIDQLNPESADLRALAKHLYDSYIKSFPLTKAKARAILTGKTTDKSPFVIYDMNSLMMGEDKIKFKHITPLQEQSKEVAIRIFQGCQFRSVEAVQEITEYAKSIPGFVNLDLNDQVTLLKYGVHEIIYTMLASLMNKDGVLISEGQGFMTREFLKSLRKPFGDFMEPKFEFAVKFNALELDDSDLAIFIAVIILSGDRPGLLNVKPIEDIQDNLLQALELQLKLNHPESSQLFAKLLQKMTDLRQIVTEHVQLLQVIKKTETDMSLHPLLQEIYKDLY
Briefly: Displacement of [3H]rosiglitazone from human PPAR-gamma incubated for 1 day by radioligand binding assay. (In general: Displacement assays read how much labelled ligand stays bound in the presence of the test substance.)

The target in test [2] is T1, Peroxisome proliferator-activated receptor gamma. Briefly: Agonist activity at PPAR-gamma in human BMMSC cells assessed as induction of adiponectin production in presence of IDX adipogenic induction medium and measured on day 5 by ELISA. Type of test: cell-based.
For test [3], the target named is T2, Peroxisome proliferator-activated receptor gamma (Homo sapiens) (UniProt P37231).
T2 sequence (whole entry): T1 sequence (P37231 whole entry)
Briefly: Displacement of Fluormone Pan-PPAR Green from GST-tagged human PPAR-gamma ligand binding domain at 10 uM by LanthaScreen TR-FRET competitive binding assay. The method in brief: (§1)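 TR-FRET competitive binding run with a LanthaScreen kit, following a previously described protocol; values read on a plate reader.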
In general terms: Time-resolved FRET reads energy transfer from a long-lived donor to a nearby acceptor.

Test [4] has as its target T3, Peroxisome proliferator-activated receptor alpha (Homo sapiens) (UniProt Q07869).
T3 sequence (whole entry): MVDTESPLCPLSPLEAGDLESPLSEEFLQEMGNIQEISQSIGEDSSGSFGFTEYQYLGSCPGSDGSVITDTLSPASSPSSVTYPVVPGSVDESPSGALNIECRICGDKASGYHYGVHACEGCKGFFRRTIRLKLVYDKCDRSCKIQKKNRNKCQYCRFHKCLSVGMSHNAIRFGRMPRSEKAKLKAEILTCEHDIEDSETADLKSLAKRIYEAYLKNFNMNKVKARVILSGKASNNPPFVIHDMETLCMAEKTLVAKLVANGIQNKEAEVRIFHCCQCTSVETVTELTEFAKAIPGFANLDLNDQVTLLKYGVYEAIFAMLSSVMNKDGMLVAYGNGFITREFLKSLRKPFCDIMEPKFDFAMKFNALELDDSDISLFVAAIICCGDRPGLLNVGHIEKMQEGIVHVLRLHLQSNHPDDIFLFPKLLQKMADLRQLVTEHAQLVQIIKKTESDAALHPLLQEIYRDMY
Briefly: Displacement of Fluormone Pan-PPAR Green from GST-tagged human PPAR-alpha ligand binding domain at 10 uM by LanthaScreen TR-FRET competitive binding assay. The method in brief: as §1

The target of test [5] is T4, Peroxisome proliferator-activated receptor delta (Homo sapiens) (UniProt Q03181).
T4 sequence (whole entry): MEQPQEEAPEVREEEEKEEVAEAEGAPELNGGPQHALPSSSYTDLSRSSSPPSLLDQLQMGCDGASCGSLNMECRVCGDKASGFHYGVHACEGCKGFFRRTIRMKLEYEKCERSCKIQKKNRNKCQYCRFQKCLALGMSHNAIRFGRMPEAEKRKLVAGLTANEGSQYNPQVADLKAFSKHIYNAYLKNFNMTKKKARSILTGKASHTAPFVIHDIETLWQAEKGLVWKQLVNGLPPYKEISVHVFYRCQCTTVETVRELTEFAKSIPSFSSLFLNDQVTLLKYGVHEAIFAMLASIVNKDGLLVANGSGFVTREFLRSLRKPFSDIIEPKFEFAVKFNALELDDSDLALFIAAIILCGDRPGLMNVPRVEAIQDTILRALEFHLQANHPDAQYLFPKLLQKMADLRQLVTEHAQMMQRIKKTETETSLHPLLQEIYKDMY
Briefly: Displacement of Fluormone Pan-PPAR Green from GST-tagged human PPAR-delta ligand binding domain at 10 uM by LanthaScreen TR-FRET competitive binding assay. The method in brief:
as §1

Test [6] has as its target T2, Peroxisome proliferator-activated receptor gamma (Homo sapiens). Briefly: Displacement of [3H]rosiglitazone from human PPAR-gamma at 30 uM incubated for 1 day by radioligand binding assay. As to conditions: filed as agonist.
Test [7] has the same target. Briefly: Partial agonist activity at PPAR-gamma in human BMMSC cells assessed as inhibition of pioglitazone-induced adiponectin production at 1 to 10 uM in presence of IDX adipogenic induction medium and pioglitazone and measured on day 5 by ELISA. It is filed as cell-based. As to conditions: filed as partial agonist, dose 1-10 µM, time 5.0 day. The essentials:
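Human bone marrow MSCs grown in DMEM (1 g/L glucose), 10% FBS, 1% pen-strep. Adipogenesis induced in DMEM (4.5 g/L glucose), 10% FBS, insulin, dexamethasone, IBMX, with compounds co-added alongside pioglitazone. Supernatants collected on day 5; adiponectin quantified by ELISA. Mean ± SD, n = 3.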
For orientation: An ELISA detects its analyte on a solid surface through an enzyme-linked reagent.

As usually defined, the Ki is the dissociation constant of the complex between target and ligand, obtained from inhibition or displacement. Higher therefore signals weaker binding. Usually EC50 stands for the concentration that produces a half-maximal response.

Active and inactive are the calls of the source. No cut-off for these calls is given here.

`CCCC=C1C(=O)O[C@@H](C)[C@@H]1O`: in test [1], affinity was put at a Ki of 22 µM. Moreover, the EC50 in test [2] was 19 µM. Moreover, in test [3] (filed as agonist), the outcome was Active. Moreover, the result in test [4] and in test [5] was inactive.
For `CCCCCCC/C=C1/C(=O)O[C@@H](C)[C@H]1O`, the result in test [3] (filed as agonist) was Active. For the same compound, the outcome in test [4] and in test [5] was inactive.
For `CCCCC/C=C1/C(=O)O[C@@H](C)[C@H]1O`, the outcome in test [3] (filed as agonist) was Active. In addition, the result in test [4] and in test [5] was inactive.
As to `CCCCCCCC/C=C1/C(=O)O[C@@H](C)[C@H]1O`, in test [3] (filed as agonist), the outcome was Active. The result in test [4] and in test [5] was inactive.
Take `CCCCCCCCC/C=C1/C(=O)O[C@@H](C)[C@H]1O`: in test [3] (filed as agonist), the result was Active. Further, the outcome in test [4] and in test [5] was inactive.
With `CCCCC/C=C1/C(=O)O[C@@H](C)[C@@H]1O`, the result in test [3] (filed as agonist) was Active. For the same compound, the outcome in test [4] and in test [5] was inactive.
Consider `CCCCCCCCCC/C=C1/C(=O)O[C@@H](C)[C@H]1O`, for which, in test [3] (filed as agonist), the outcome was Active. Besides, the outcome in test [4] and in test [5] was inactive.
`CCCCCCCCCCC/C=C1/C(=O)O[C@@H](C)[C@H]1O`: the outcome in test [3] (filed as agonist) was Active. Besides, the result in test [4] and in test [5] was inactive.
Consider `CCCCCCCCCCCC/C=C1/C(=O)O[C@@H](C)[C@H]1O`, for which the result in test [3] (filed as agonist) was Active. In addition, the result in test [4] and in test [5] was inactive.
The compound `CCC/C=C1/C(=O)O[C@@H](C)[C@H]1O` came in with an Activity in test [6] of 48.5%. The compound further gave a Ki in test [1] above 30 µM. The EC50 in test [2] worked out at 25.3 µM. The outcome in test [3] (filed as agonist) was Active. The result in test [4] and in test [5] was inactive.
`CCCCCCCCCCCCC/C=C1/C(=O)O[C@@H](C)[C@H]1O` showed a Ki in test [1] of 9.2 µM. Further, the Activity entry in test [7] was “Dose-Dependent Effect”. Moreover, in test [2], the EC50 is above 30 µM. Besides, the result in test [3] (filed as partial agonist) was Active. Besides, the outcome in test [4] and in test [5] was inactive.
Take `CCCCCCCCCCCCC/C=C1/C(=O)O[C@@H](C)[C@@H]1O`: the affinity in test [1], expressed as Ki, was 1.9 µM. Moreover, the EC50 in test [2] is above 30 µM. Moreover, the outcome in test [3] (filed as agonist) was Active. The outcome in test [4] and in test [5] was inactive.
